# A selection: hits, their analogues and other compounds. The true share with any hit is near 3.1%.
# pPAFAH inh – pPAFAH enzyme inhibitors, primary screen, biochemical, fluorescence polarization, human; hit rate 1.5% among 330,000; inhibition, % at 3.39 µM; Platelet-activating factor acetylhydrolase (Homo sapiens), Q13093; AID 463082, 2010; recombinant pPAFAH, FP-rhodamine probe fluorescence polarization;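 active = inhibition above the mean inhibition across the screen plus 3 SD, cut at about 25% in these data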;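 also: inhibitors block binding of the rhodamine activity-based probe so polarization drops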
# PAFAH2 inh – PAFAH2 enzyme inhibitors, primary screen, biochemical, fluorescence polarization, human | recombinant PAFAH2, FP-rhodamine activity probe | inhibition, % at 3.39 µM | hit rate 0.99% among 340,000 | AID 492956, 2010;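 active = inhibition above the mean over all tested compounds plus 3 SD, cut at about 30% in these data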;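 also: inhibitors block probe labeling of enzyme so polarization drops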
# Apaf-1 inh – inhibitors of human Apaf-1 apoptosome, primary screen, biochemical, DEVD-Rh110 fluorescence, uHTS; inhibition, % at 20 µM; Apoptotic protease-activating factor 1 (Homo sapiens), O14727; AID 489030, 2010; hit rate 0.71% among 330,000; reconstituted apoptosome caspase-3 activity; active = inhibition of at least 40% at 20 µM
#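 Medium: Hepes buffer, pH 7.5 / System: biochemical Apaf-1 apoptosome reconstitution / Measured by: Rh110 fluorescence, excitation 480 nm, emission 540 nm / Times: compound with Apaf-1, dATP, procaspase-3 30 min, then 50 min reaction, room temperature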
# PAFAH1B2 inh – PAFAH1B2 enzyme inhibitors, primary screen, biochemical, fluorescence polarization, human; Platelet-activating factor acetylhydrolase IB subunit alpha2 (Homo sapiens), P68402; recombinant PAFAH1B2, FP-rhodamine activity probe; inhibition, % at 3.39 µM; hit rate 1.2% among 340,000; AID 492953, 2010;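 active = inhibition above the mean of all tested compounds plus 3 SD, cut at about 24% in these data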
# Target sequence (P68402 whole entry, looked up): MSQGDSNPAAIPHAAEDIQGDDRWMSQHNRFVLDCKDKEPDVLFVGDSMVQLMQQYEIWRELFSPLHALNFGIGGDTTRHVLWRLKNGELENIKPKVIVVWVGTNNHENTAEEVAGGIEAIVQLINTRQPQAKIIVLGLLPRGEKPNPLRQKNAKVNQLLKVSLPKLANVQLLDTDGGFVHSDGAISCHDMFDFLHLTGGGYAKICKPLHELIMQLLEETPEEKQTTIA
# PAFAH1B3 inh – PAFAH1B3 enzyme inhibitors, primary screen, biochemical, fluorescence polarization, human; Platelet-activating factor acetylhydrolase IB subunit alpha1 (Homo sapiens), Q15102; recombinant PAFAH1B3, FP-rhodamine probe; inhibition, % at 3.39 µM; hit rate 0.28% among 340,000; AID 492972, 2010;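 active = inhibition above the screen-wide average of all tested compounds plus 3 SD, cut at about 25% in these data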
# Target sequence (Q15102 whole entry, looked up): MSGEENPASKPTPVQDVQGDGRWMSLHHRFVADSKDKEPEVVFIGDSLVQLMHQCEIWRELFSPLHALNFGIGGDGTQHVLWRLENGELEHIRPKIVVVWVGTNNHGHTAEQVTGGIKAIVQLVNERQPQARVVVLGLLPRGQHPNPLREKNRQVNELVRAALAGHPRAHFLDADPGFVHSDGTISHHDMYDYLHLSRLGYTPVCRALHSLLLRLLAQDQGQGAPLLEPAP
# A number is an active result; – = inactive; · = no result given.
SMILES,pPAFAH inh,PAFAH2 inh,Apaf-1 inh,PAFAH1B2 inh,PAFAH1B3 inh
CC(C)c1ccc(-n2nc3ccc(N)cc3n2)cc1,–,–,63,–,–
O=C(Oc1cc(-c2ccccc2)no1)c1ccc(F)cc1,–,–,–,–,–
CC(NC(=O)C12CC3CC(CC(C3)C1)C2)c1ccc(F)cc1 (configuration not stated),–,–,–,–,–
COc1cccc(OCc2cc(C(=O)NC(C)c3cnn(C)c3C)no2)c1 (configuration not stated),–,–,–,–,–
Cc1cc(C(C)(C)C)cc(S(=O)(=O)Nc2ccc(O)c(C(=O)O)c2)c1C,–,–,–,47,–
C=Cc1ccc(Cn2c(=O)n(C)c(=O)c3sccc32)cc1,–,–,–,–,–
O=C(O)c1ccc(Cl)c(S(=O)(=O)Nc2ccc(OCc3ccccc3)cc2)c1,–,–,–,25.9,–
CCC(C)[C@H](NC(=O)C1CC(=O)N(c2ccc(OC)cc2)C1)C(=O)NC1CCCC1 (some centres not stated),–,–,–,–,–
CCCCCCCCCS(=O)(=O)N/N=C/c1cccc([N+](=O)[O-])c1,–,–,–,28,–
Cc1ccc(S(=O)(=O)/N=C2/C=C(Sc3ncn[nH]3)C(=O)c3ccccc32)cc1,–,75.1,·,50.8,48.1
Cc1ccc(S(=O)(=O)N(C)S(=O)(=O)c2ccc(C#N)cc2)cc1,–,·,–,·,·
COC(CN(C)C(=O)C1CCC(CNS(=O)(=O)c2ccc(C)cc2)CC1)OC (configuration not stated),25,–,–,–,–
CCN(CC(=O)Nc1c(F)cccc1F)C(=O)c1ccc(NC(=O)CC2SC(N3CCCC3)=NC2=O)cc1 (configuration not stated),–,–,–,–,–
O=S(=O)(Nc1ccc(F)cc1)c1ccc(NC(=S)Nc2ccccc2)cc1,25,–,–,–,–
CN(c1ccc(Cl)cc1)c1cc(=O)n(C)c2ccccc12,–,–,–,29.3,–
O=C(COC(=O)/C=C/c1ccc(F)cc1)NCc1ccc2c(c1)OCO2,–,–,–,–,–
COc1cccc(C(=O)Oc2ccc(/C=N/Nc3ccc(C(=O)O)cc3)cc2OC)c1,28,–,–,–,–
CCOc1cc(C(=O)OCC(=O)c2c(C)[nH]c3ccccc23)ccc1OCC(=O)N1CCOCC1,–,–,–,–,–
CCOc1ccccc1C(=O)Nc1cc(C)ccc1NC(=O)c1ccco1,–,–,–,–,–
Cc1ccc(NS(=O)(=O)c2cc([N+](=O)[O-])ccc2NNC(=S)Nc2cc(C)ccc2C)c(C)c1,–,–,–,–,–
CCCCNC(=O)c1onc(CSc2ccccc2F)c1C(=O)O,–,–,–,–,–
O=C(Nc1ccc(C(=O)N2CCCC2)cc1)C1CCCCC1,·,–,·,–,–
Cc1n[nH]c(C)c1CCCCOc1ccccc1[N+](=O)[O-],–,–,–,–,–
O=C(Nc1ccc(NS(=O)(=O)c2ccccc2)cc1)c1ccccc1,34,–,–,–,–
COc1ccc(NS(=O)(=O)c2cccc(NC(=O)CCS(=O)(=O)c3ccccc3)c2)cc1,34,–,–,–,–
SMILES,pPAFAH inh,PAFAH2 inh,Apaf-1 inh,PAFAH1B2 inh,PAFAH1B3 inh
Cc1ccc(S(=O)(=O)N2CCN(C(C)C(=O)NCC(C)c3ccccc3)CC2)cc1 (configuration not stated),–,–,–,29.3,–
O=C1Nc2ccc(F)cc2C12Nc1ccccc1-c1nnc(SCc3ccccc3Cl)nc1O2 (configuration not stated),–,–,–,25,–
CCC(C)(C)n1nnnc1C(c1ccncc1)N1CCC(Cc2ccccc2)CC1 (configuration not stated),26,–,–,–,–
O=C(Nc1cccnc1)c1ccc(S(=O)(=O)c2ccc(Cl)cc2)cc1,–,–,–,27,–
CCOC(=O)c1c(-c2ccccc2)csc1NC(=O)/C(C#N)=C/c1ccc(OC)c(OC)c1,–,–,–,–,–
Cc1ccc(C)c(N2N=C(C(=O)Nc3cccnc3)CCC2=O)c1,–,–,–,–,–
COc1cccc2c1C(=O)c1c(O)c3c(c(O)c1C2=O)CC(O)(C(C)=O)CC3OC1CC(N(C)C)C(O)C(C)O1 (configuration not stated),·,62,·,59,46
COc1ccccc1Nc1nc2ccccc2n2cnnc12,–,–,–,–,–
CCc1ccc(N2CC(C(=O)Nc3ccc4c(c3)OCO4)CC2=O)cc1 (configuration not stated),–,–,–,–,–
Cn1c(=O)cc(OCC(=O)NCc2cccs2)c2ccccc21,–,–,–,–,–
COc1ccc(NC(=O)COC(=O)CC2CCCC2)cc1Cl,27,43,–,–,–
Oc1ccc(NCc2cccc(OCc3ccc(F)cc3)c2)cc1,–,–,–,–,–
Nc1nc(-c2ccc(F)cc2)cs1,–,–,–,55,–
CCOCCCNS(=O)(=O)c1ccccc1,–,–,–,–,–
COC(=O)Cc1csc(Nc2ccc(F)c(Cl)c2)n1,25,–,–,–,–
O=C(CC1CC2CCC1C2)Nc1nc(-c2ccccn2)cs1 (configuration not stated),–,–,–,55,–
O=C(COC(=O)CCc1c[nH]c2ccccc12)Nc1ccc([N+](=O)[O-])cc1,–,–,–,–,–
Cc1cc(C)n(CCNc2nc3nonc3nc2N2CCCCC2)n1,28,–,–,–,–
N#Cc1c(Cl)cccc1Oc1ccc(S(=O)(=O)Nc2ccccc2)cc1,26,·,–,·,·
CN(Cc1ccccc1)C(=O)c1cccc(NC(=O)Cc2ccc(NC(=O)C3CCCN(C(=O)C4CCCC4)C3)cc2)c1 (configuration not stated),·,–,·,–,–
Cc1cc(F)ccc1NC(=O)C1CSC2(C)CCC(=O)N12 (configuration not stated),–,–,–,–,–
O=C(Nc1ccccc1-c1ccccc1)c1ccccc1,–,–,–,–,–
O=Cc1ccc(N2N=C(c3ccccc3)CC2c2ccccc2)cc1 (configuration not stated),30,–,–,–,–
Cc1cccc(N2CC(C(=O)Nc3nnc(SCc4ccccn4)s3)CC2=O)c1 (configuration not stated),27,–,–,–,–
C=CCn1c(-c2cccn(Cc3ccc(Cl)cc3Cl)c2=O)n[nH]c1=S,–,–,–,29,–
CCCN(C(=O)CSc1cc(-c2ccccc2)c2ccc(OC)cc2n1)C1CCS(=O)(=O)C1 (configuration not stated),25,–,–,–,–
Cc1ccc(S(=O)(=O)Nc2cccc(/C=C/C(=O)O)c2)cc1,–,–,–,–,–
